ChEMBL document CHEMBL4138115, “An evaluation of Minor Groove Binders as anti-fungal and anti-mycobacterial therapeutics” (Eur J Med Chem, 2017)
Values after ≈ are worked out from the molar mass of the structure shown. Active and inactive are the calls of the source. No cut-off for these calls is given here.

Legend:
Salmon testes DNA = assay: Binding affinity to wild type salmon sperm DNA assessed as change in melting temperature at 10 uM; assay type: nucleic-acid assay; details: Salmonidae
Cryptococcus neoformans = assay: Antifungal activity against Cryptococcus neoformans ATCC 208821 after 24 hrs by resazurin dye-based two-fold serial dilution assay; assay type: functional
[1] = test system: Trypanosoma brucei brucei; assay: Antiparasitic activity against Trypanosoma brucei brucei Lister 427 after 48 hrs by Alamar blue assay; assay type: functional, organism-based; details: Lister 427, 48 h
Outline: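 Bloodstream-form Lister 427 in HMI-9 with 10% heat-inactivated FBS, counted by haemocytometer and seeded at 2 × 10⁴ cells/mL over serial compound dilutions. After 48 h at 37 °C, 5% CO₂, resazurin (0.49 mM solution in PBS) added for a further 24 h. Fluorescence ex 544/em 590 nm; EC50 from curve fit. Duplicates, at least three independent occasions.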

[2] = Cytotoxicity against HEK293 cells reduction in cell viability after 20 hrs by resazurin dye based fluorescence assay; details: human
Outline: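 HEK-293 cells at 4000 per well in DMEM with 10% FBS, exposed to two-fold dilutions from 32 to 0.25 (final) for 20 h at 37 °C, 5% CO₂. Resazurin added (100 final) for 3 h more; fluorescence ex 560/em 590 nm. CC50 is the concentration giving 50% cytotoxicity. Duplicates.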

[3] = test system: Mycobacterium tuberculosis; assay: Antimycobacterial activity against GFP labelled Mycobacterium tuberculosis H37Rv up to 14 days by fluorescence assay; assay type: functional
Outline: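 GFP-labelled Mtb H37Rv at 1 × 10^5 CFU/well in 7H9 broth with 10% OADC and 25 kanamycin. Two-fold compound dilutions were tested. Incubated at 37 °C without shaking.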

Staphylococcus aureus = assay: Antibacterial activity against methicillin-resistant Staphylococcus aureus ATCC 43300 after 18 hrs by two-fold serial dilution assay; assay type: functional; details: ATCC 43300, 18 h
Outline: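 MRSA ATCC 43300 grown overnight in cation-adjusted Mueller Hinton broth at 37 °C, diluted 40-fold, grown 1.5–3 h to mid-log. Inoculated at 5 × 10⁵ CFU/mL into two-fold compound dilutions (final 32–0.25 range). Incubated 18 h at 37 °C without shaking; OD600 read. Inhibition normalised to media-only and untreated-bacteria controls. MIC taken as lowest concentration giving ≥80% inhibition; duplicates (n = 2).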

Candida albicans = assay: Antifungal activity against Candida albicans ATCC 90028 after 24 hrs by resazurin dye-based two-fold serial dilution assay; assay type: functional; details: ATCC 90028, 24 h
[4] = Lipophilicity of the compound assessed as retention time by HPLC method; assay type: physicochemical
Outline: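 Reverse-phase C18 HPLC with water and acetonitrile, each containing 0.1% TFA. Gradient runs from 100% water to 100% acetonitrile over 1 h; lipophilicity reported as retention time in minutes.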

Trypanosoma congolense = assay: Antiparasitic activity against Trypanosoma congolense IL3000 after 69 hrs by Alamar blue assay; assay type: functional, organism-based; details: IL3000, 69 h
Outline: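 Bloodstream-form IL3000 counted electronically and seeded at 1.25 × 10⁵ trypanosomes/ml into threefold serial compound dilutions. Kept 69 h at 34 °C, 5% CO₂, then resazurin (12.5 mg per 100 mL PBS) added for 3 h. Fluorescence ex 536/em 588 nm gives EC50. Three separate assay runs.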

[5] = Selectivity index, ratio of CC50 for cytotoxicity against HEK293 cells to MIC50 for antimycobacterial activity against GFP labelled Mycobacterium tuberculosis H37Rv; assay type: toxicity, cell-based; details: human, read-out: Selectivity Index

SMILES	ΔTm (Salmon testes DNA)	MIC70 (Cryptococcus neoformans)	EC50 [1]	CC50 at 20 h [2]	MIC99 [3]	MIC80 (Staphylococcus aureus)	MIC80 (Candida albicans)	Retention_time [4]	EC50 (Trypanosoma congolense)	MIC99 ([3]; 336 h)	selectivity ratio [5]
CC(C)CCn1cc(NC(=O)c2cc(NC(=O)c3cc(NC(=N)N)cn3C)cn2C)cc1C(=O)NCCCN(C)C	4 °C	32 µg/mL (≈ 56.5 µM)	49 µM	> 32 µg/mL	inactive	> 32 µg/mL	> 32 µg/mL	20.1 min	5.2 µM		
CC(C)CCc1sc(NC(=O)c2cc(NC(=O)c3cc(NC(=N)N)cn3C)cn2C)nc1C(=O)NCCCN(C)C	4 °C	4 µg/mL (≈ 6.84 µM)	15 µM	20 µg/mL (≈ 34.2 µM)	inactive	16 µg/mL (≈ 27.4 µM)	> 32 µg/mL	23.4 min	6.1 µM		
CC(C)CCn1cc(NC(=O)c2cc(NC(=O)c3cc(NC(=N)c4ccccc4)cn3C)cn2C)cc1C(=O)NCCCN(C)C	8 °C	>32 µg/mL	33 µM		inactive	> 32 µg/mL	> 32 µg/mL	22.6 min	1.2 µM		
CC(C)CCc1sc(NC(=O)c2cc(NC(=O)c3cc(NC(=N)c4ccc(F)cc4)cn3C)cn2C)nc1C(=O)NCCCN(C)C	9 °C	4 µg/mL (≈ 6.03 µM)	18 µM	18 µg/mL (≈ 27.1 µM)		8 µg/mL (≈ 12.1 µM)	> 32 µg/mL	26.2 min	10 µM	3.1 µg/mL (≈ 4.67 µM)	25
CC(=O)Nc1cc(C(=O)Nc2cc(C(=O)Nc3cc(C(=O)NCCCN(C)C)n(CCC(C)C)c3)n(C)c2)n(C)c1	3 °C	>32 µg/mL	54 µM		inactive	> 32 µg/mL	> 32 µg/mL	22.8 min	6.5 µM		
CC(C)CCc1sc(NC(=O)c2cc(NC(=O)c3cc(NC(=N)c4ccc(Cl)cc4)cn3C)cn2C)nc1C(=O)NCCCN(C)C	4 °C	4 µg/mL (≈ 5.88 µM)	13 µM	10 µg/mL (≈ 14.7 µM)		8 µg/mL (≈ 11.8 µM)	> 32 µg/mL	26.8 min	4.3 µM	13 µg/mL (≈ 19.1 µM)	
CC(C)CCc1sc(NC(=O)c2cc(NC(=O)c3cc(NC(=N)c4cccc(Cl)c4)cn3C)cn2C)nc1C(=O)NCCCN(C)C	5 °C	2 µg/mL (≈ 2.94 µM)	13 µM	9.2 µg/mL (≈ 13.5 µM)		2 µg/mL (≈ 2.94 µM)	> 32 µg/mL	26.9 min	5.6 µM	13 µg/mL (≈ 19.1 µM)	
CN(C)CCCNC(=O)c1cc(NC(=O)c2cc(NC(=O)c3cc(NC(=N)c4cnc5ccccc5c4)cn3C)cn2C)cn1C	> 17 °C	8 µg/mL (≈ 12.8 µM)	5.7 µM	> 32 µg/mL		> 32 µg/mL	> 32 µg/mL	19.7 min	0.6 µM	25 µg/mL (≈ 40.1 µM)	
COc1cccc(C(=N)Nc2cc(C(=O)Nc3cc(C(=O)Nc4cc(C(=O)NCCCN(C)C)n(C)c4)n(C)c3)n(C)c2)c1	11 °C	>32 µg/mL	44 µM		inactive	> 32 µg/mL	> 32 µg/mL	17.5 min	1.4 µM		
CC(=O)Nc1cc(C(=O)Nc2cc(C(=O)Nc3cc(C(=O)NCCCN(C)C)n(C)c3)n(C)c2)n(C)c1	5 °C	>32 µg/mL	> 100 µM		inactive	> 32 µg/mL	> 32 µg/mL	18.3 min	7 µM		
CC(C)CCc1sc(NC(=O)c2cc(NC(=O)c3cc(NC(=N)c4cccc(F)c4)cn3C)cn2C)nc1C(=O)NCCCN(C)C	4 °C	8 µg/mL (≈ 12.1 µM)	18 µM	18 µg/mL (≈ 27.1 µM)		8 µg/mL (≈ 12.1 µM)	> 32 µg/mL	26.2 min	5.5 µM	3.1 µg/mL (≈ 4.67 µM)	25
COc1cccc(C(=N)Nc2cc(C(=O)Nc3cc(C(=O)Nc4cc(C(=O)NCCCN(C)C)n(CCC(C)C)c4)n(C)c3)n(C)c2)c1	5 °C	>32 µg/mL	24 µM	> 32 µg/mL	inactive	> 32 µg/mL	> 32 µg/mL	23.8 min	1.4 µM		
CC(C)CCc1sc(NC(=O)c2cc(NC(=O)c3cc(NC(=N)c4ccccc4)cn3C)cn2C)nc1C(=O)NCCCN(C)C	7 °C	4 µg/mL (≈ 6.19 µM)	23 µM	> 32 µg/mL		> 32 µg/mL	> 32 µg/mL	26.2 min	5.8 µM	25 µg/mL (≈ 38.7 µM)	
CN(C)CCCNC(=O)c1cc(NC(=O)c2cc(NC(=O)c3cc(NC(=N)c4ccccc4)cn3C)cn2C)cn1C	11 °C	>32 µg/mL	> 100 µM		inactive	> 32 µg/mL	> 32 µg/mL	17.8 min	2.2 µM		
CC(C)CCc1sc(NC(=O)c2cc(NC(=O)c3cc(NC(=N)c4cnc5ccccc5c4)cn3C)cn2C)nc1C(=O)NCCCN(C)C	2 °C	0.25 µg/mL (≈ 0.359 µM)	3.3 µM	1.2 µg/mL (≈ 1.72 µM)	inactive	1 µg/mL (≈ 1.43 µM)	> 32 µg/mL	27.3 min	1.9 µM		
CC(C)CCn1cc(NC(=O)c2cc(NC(=O)c3cc(NC(=N)c4cnc5ccccc5c4)cn3C)cn2C)cc1C(=O)NCCCN(C)C	17 °C	8 µg/mL (≈ 11.8 µM)	2.7 µM	12 µg/mL (≈ 17.7 µM)		32 µg/mL (≈ 47.1 µM)	> 32 µg/mL	24.8 min	0.82 µM	25 µg/mL (≈ 36.8 µM)	
CC(=O)Nc1cc(C(=O)Nc2cc(C(=O)Nc3nc(C(=O)NCCCN(C)C)c(CCC(C)C)s3)n(C)c2)n(C)c1	4 °C	16 µg/mL (≈ 27.4 µM)	28 µM	> 32 µg/mL	inactive	16 µg/mL (≈ 27.4 µM)	> 32 µg/mL	27.1 min	9.1 µM		
CN(C)CCCNC(=O)c1cc(NC(=O)c2cc(NC(=O)c3cc(NC(=N)N)cn3C)cn2C)cn1C	5 °C	>32 µg/mL	> 100 µM		inactive	> 32 µg/mL	> 32 µg/mL	14.2 min	6.2 µM		
COc1cccc(C(=N)Nc2cc(C(=O)Nc3cc(C(=O)Nc4nc(C(=O)NCCCN(C)C)c(CCC(C)C)s4)n(C)c3)n(C)c2)c1	7 °C	2 µg/mL (≈ 2.96 µM)	17 µM	> 32 µg/mL		1 µg/mL (≈ 1.48 µM)	> 32 µg/mL	26.8 min	5.8 µM	25 µg/mL (≈ 37 µM)	
